Data: ChEMBL document CHEMBL1151428, “Capability of 11 antipneumococcal antibiotics to select for resistance by multistep and single-step methodologies” (2007)
In brackets after ≈: the same amount, converted by molar mass.

Legend:
Format in all cases: functional
Streptococcus pneumoniae [1] = experiment: Antimicrobial activity against drug-resistant Streptococcus pneumoniae isolate 24 after 50 passages with moxifloxacin measured after 10 antibiotic-free subculture by multi-step resistance selection technique
Outline: (§1)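 Mutants selected by daily broth passage in subinhibitory drug in cation-adjusted Mueller-Hinton broth with 5% lysed horse blood. Stability was tested by 10 daily passages on blood agar without antibiotic, then macrodilution MIC.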

Streptococcus pneumoniae [2] = experiment: Antimicrobial activity against drug-resistant Streptococcus pneumoniae isolate 24 after 14 passages with Telithromycin measured after 10 antibiotic-free subculture by multi-step resistance selection technique; outline: as §1
Streptococcus pneumoniae [3] = experiment: Antimicrobial activity against drug-resistant Streptococcus pneumoniae isolate 24 by NCCLS M7-A7 method
Streptococcus pneumoniae [4] = experiment: Antimicrobial activity against drug-resistant Streptococcus pneumoniae isolate 1635 after 14 passages with azithromycin measured after 10 antibiotic-free subculture by multi-step resistance selection technique; outline: as §1
Streptococcus pneumoniae [5] = experiment: Antimicrobial activity against drug-resistant Streptococcus pneumoniae isolate 1635 after 50 passages by multi-step resistance selection technique
Outline: (§2)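 Daily serial passage in subinhibitory drug levels in 1 ml cation-adjusted Mueller-Hinton broth with 5% lysed horse blood; fresh broth for tigecycline. Each day, 10 μl were taken from the tube one to two dilutions below the MIC whose turbidity matched the growth control, and used to set the next MIC. MIC by macrodilution.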

Streptococcus pneumoniae [6] = experiment: Antimicrobial activity against drug-resistant Streptococcus pneumoniae isolate 3243 after 20 passages with moxifloxacin measured after 10 antibiotic-free subculture by multi-step resistance selection technique; outline: as §1
Streptococcus pneumoniae [7] = experiment: Antimicrobial activity against drug-resistant Streptococcus pneumoniae isolate 3243 after 41 passages with clarithromycin measured after 10 antibiotic-free subculture by multi-step resistance selection technique
Streptococcus pneumoniae [8] = experiment: Antimicrobial activity against drug-resistant Streptococcus pneumoniae isolate 3243 after 29 passages with Telithromycin measured after 10 antibiotic-free subculture by multi-step resistance selection technique; outline: as §1
Streptococcus pneumoniae [9] = experiment: Antimicrobial activity against drug-resistant Streptococcus pneumoniae isolate 3243 after 50 passages by multi-step resistance selection technique
Outline: as §2, with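 “MIC. […]” for “MIC.”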

Streptococcus pneumoniae [10] = experiment: Antimicrobial activity against drug-resistant Streptococcus pneumoniae isolate 3243 by NCCLS M7-A7 method
Streptococcus pneumoniae [11] = experiment: Antimicrobial activity against drug-resistant Streptococcus pneumoniae isolate 3676 after 50 passages with moxifloxacin measured after 10 antibiotic-free subculture by multi-step resistance selection technique
Streptococcus pneumoniae [12] = experiment: Antimicrobial activity against drug-resistant Streptococcus pneumoniae isolate 3274 after 48 passages with Telithromycin measured after 10 antibiotic-free subculture by multi-step resistance selection technique; outline: as §1
Streptococcus pneumoniae [13] = experiment: Antimicrobial activity against drug-resistant Streptococcus pneumoniae isolate 3274 after 50 passages by multi-step resistance selection technique; outline: as §2
Streptococcus pneumoniae [14] = experiment: Antimicrobial activity against drug-resistant Streptococcus pneumoniae isolate 3274 by NCCLS M7-A7 method
Streptococcus pneumoniae [15] = experiment: Antimicrobial activity against drug-resistant Streptococcus pneumoniae isolate 2527 by NCCLS M7-A7 method
Streptococcus pneumoniae [16] = experiment: Antimicrobial activity against drug-resistant Streptococcus pneumoniae isolate 2527 after 50 passages by multi-step resistance selection technique
Outline: as §2, with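 “MIC. […]” for “MIC.”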

Streptococcus pneumoniae [17] = experiment: Antimicrobial activity against drug-resistant Streptococcus pneumoniae isolate 1077 after 49 passages with clindamycin measured after 10 antibiotic-free subculture by multi-step resistance selection technique
Streptococcus pneumoniae [18] = experiment: Antimicrobial activity against drug-resistant Streptococcus pneumoniae isolate 1077 after 29 passages with azithromycin measured after 10 antibiotic-free subculture by multi-step resistance selection technique; outline: as §1
Streptococcus pneumoniae [19] = experiment: Antimicrobial activity against drug-resistant Streptococcus pneumoniae isolate 1077 after 15 passages with Telithromycin measured after 10 antibiotic-free subculture by multi-step resistance selection technique; outline: as §1
Streptococcus pneumoniae [20] = experiment: Antimicrobial activity against drug-resistant Streptococcus pneumoniae isolate 1077 by NCCLS M7-A7 method
Streptococcus pneumoniae [21] = experiment: Antimicrobial activity against drug-resistant Streptococcus pneumoniae isolate 1076 after 14 passages with Telithromycin measured after 10 antibiotic-free subculture by multi-step resistance selection technique; outline: as §1
Streptococcus pneumoniae [22] = experiment: Antimicrobial activity against drug-resistant Streptococcus pneumoniae isolate 1076 by NCCLS M7-A7 method
Streptococcus pneumoniae [23] = experiment: Antimicrobial activity against drug-resistant Streptococcus pneumoniae isolate 1076 after 50 passages by multi-step resistance selection technique
Outline: as §2, with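 “MIC. […]” for “MIC.”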

Streptococcus pneumoniae [24] = experiment: Antimicrobial activity against drug-resistant Streptococcus pneumoniae isolate 3009 after 18 passages with levofloxacin measured after 10 antibiotic-free subculture by multi-step resistance selection technique; outline: as §1
Streptococcus pneumoniae [25] = experiment: Antimicrobial activity against drug-resistant Streptococcus pneumoniae isolate 3009 after 21 passages with gemifloxacin measured after 10 antibiotic-free subculture by multi-step resistance selection technique; outline: as §1
Streptococcus pneumoniae [26] = experiment: Antimicrobial activity against drug-resistant Streptococcus pneumoniae isolate 3009 after 25 passages with clarithromycin measured after 10 antibiotic-free subculture by multi-step resistance selection technique
Streptococcus pneumoniae [27] = experiment: Antimicrobial activity against drug-resistant Streptococcus pneumoniae isolate 3009 after 50 passages by multi-step resistance selection technique
Outline: as §2, with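 “MIC. […]” for “MIC.”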

Streptococcus pneumoniae [28] = experiment: Antimicrobial activity against drug-resistant Streptococcus pneumoniae isolate 1635 after 14 passages with clindamycin measured after 10 antibiotic-free subculture by multi-step resistance selection technique
Streptococcus pneumoniae [29] = experiment: Antimicrobial activity against drug-resistant Streptococcus pneumoniae isolate 37 after 50 passages by multi-step resistance selection technique
Outline: (§3)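 Daily serial passage in broth at subinhibitory drug levels: 1 ml cation-adjusted Mueller-Hinton broth with 5% lysed horse blood; fresh broth for tigecycline. Each day 10 μl inoculum taken from the tube one to two dilutions below MIC matching growth-control turbidity, used to set next MIC.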

Streptococcus pneumoniae [30] = experiment: Antimicrobial activity against drug-resistant Streptococcus pneumoniae isolate 37 after 14 passages with Telithromycin measured after 10 antibiotic-free subculture by multi-step resistance selection technique
Streptococcus pneumoniae [31] = experiment: Antimicrobial activity against drug-resistant Streptococcus pneumoniae isolate 3413 by NCCLS M7-A7 method
Streptococcus pneumoniae [32] = experiment: Antimicrobial activity against drug-resistant Streptococcus pneumoniae isolate 3413 after 50 passages by multi-step resistance selection technique; outline: as §2
Streptococcus pneumoniae [33] = experiment: Antimicrobial activity against drug-resistant Streptococcus pneumoniae isolate 3413 after 30 passages with Telithromycin measured after 10 antibiotic-free subculture by multi-step resistance selection technique; outline: as §1
Streptococcus pneumoniae [34] = experiment: Antimicrobial activity against drug-resistant Streptococcus pneumoniae isolate 3676 after 44 passages with clarithromycin measured after 10 antibiotic-free subculture by multi-step resistance selection technique
Streptococcus pneumoniae [35] = experiment: Antimicrobial activity against drug-resistant Streptococcus pneumoniae isolate 3676 after 14 passages with Telithromycin measured after 10 antibiotic-free subculture by multi-step resistance selection technique
Streptococcus pneumoniae [36] = experiment: Antimicrobial activity against drug-resistant Streptococcus pneumoniae isolate 3676 after 50 passages by multi-step resistance selection technique
Outline: as §3, with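 “MIC. Continued until ≥8-fold MIC rise, minimum 14, maximum 50 passages; MIC read by macrodilution.” for “MIC.”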

Streptococcus pneumoniae [37] = experiment: Antimicrobial activity against drug-resistant Streptococcus pneumoniae isolate 3676 by NCCLS M7-A7 method
Streptococcus pneumoniae [38] = experiment: Antimicrobial activity against drug-resistant Streptococcus pneumoniae isolate 3665 after 14 passages with Telithromycin measured after 10 antibiotic-free subculture by multi-step resistance selection technique

SMILES | MIC (Streptococcus pneumoniae [1]) [µg/mL] | MIC (Streptococcus pneumoniae [2]) [µg/mL] | MIC (Streptococcus pneumoniae [3]) [µg/mL] | MIC (Streptococcus pneumoniae [4]) [µg/mL] | MIC (Streptococcus pneumoniae [5]) [µg/mL] | MIC (Streptococcus pneumoniae [6]) [µg/mL] | MIC (Streptococcus pneumoniae [7]) [µg/mL] | MIC (Streptococcus pneumoniae [8]) [µg/mL] | MIC (Streptococcus pneumoniae [9]) [µg/mL] | MIC (Streptococcus pneumoniae [10]) [µg/mL] | MIC (Streptococcus pneumoniae [11]) [µg/mL] | MIC (Streptococcus pneumoniae [12]) [µg/mL] | MIC (Streptococcus pneumoniae [13]) [µg/mL] | MIC (Streptococcus pneumoniae [14]) [µg/mL] | MIC (Streptococcus pneumoniae [15]) [µg/mL] | MIC (Streptococcus pneumoniae [16]) [µg/mL] | MIC (Streptococcus pneumoniae [17]) [µg/mL] | MIC (Streptococcus pneumoniae [18]) [µg/mL] | MIC (Streptococcus pneumoniae [19]) [µg/mL] | MIC (Streptococcus pneumoniae [20]) [µg/mL] | other results
CO/N=C(\C(=O)N[C@@H]1C(=O)N2C(C(=O)O)=C(CSc3nc(=O)c(O)nn3C)CS[C@H]12)c1csc(N)n1 [CEFTRIAXONE] | 1 (≈ 1.8 µM) | 2 (≈ 3.61 µM) | 1 (≈ 1.8 µM) | 0.016 (≈ 0.0289 µM) | 0.03 (≈ 0.0541 µM) | 0.06 (≈ 0.108 µM) | 0.125 (≈ 0.225 µM) | 0.125 (≈ 0.225 µM) | 0.25 (≈ 0.451 µM) | 0.125 (≈ 0.225 µM) | 0.03 (≈ 0.0541 µM) | 0.125 (≈ 0.225 µM) | 0.25 (≈ 0.451 µM) | 0.125 (≈ 0.225 µM) | 2 (≈ 3.61 µM) | 8 (≈ 14.4 µM) | 0.016 (≈ 0.0289 µM) | 0.03 (≈ 0.0541 µM) | 0.016 (≈ 0.0289 µM) | 0.016 (≈ 0.0289 µM) | MIC (Streptococcus pneumoniae [21]): 0.03 µg/mL (≈ 0.0541 µM); MIC (Streptococcus pneumoniae [22]): 0.016 µg/mL (≈ 0.0289 µM); MIC (Streptococcus pneumoniae [23]): 0.016 µg/mL (≈ 0.0289 µM); MIC (Streptococcus pneumoniae [24]): 0.016 µg/mL (≈ 0.0289 µM); MIC (Streptococcus pneumoniae [25]): 0.03 µg/mL (≈ 0.0541 µM); MIC (Streptococcus pneumoniae [26]): 0.016 µg/mL (≈ 0.0289 µM); MIC (Streptococcus pneumoniae [27]): 0.03 µg/mL (≈ 0.0541 µM); MIC (Streptococcus pneumoniae [28]): 0.016 µg/mL (≈ 0.0289 µM); MIC (Streptococcus pneumoniae [29]): 1 µg/mL (≈ 1.8 µM); MIC (Streptococcus pneumoniae [30]): 2 µg/mL (≈ 3.61 µM); MIC (Streptococcus pneumoniae [31]): 1 µg/mL (≈ 1.8 µM); MIC (Streptococcus pneumoniae [32]): 1 µg/mL (≈ 1.8 µM); MIC (Streptococcus pneumoniae [33]): 2 µg/mL (≈ 3.61 µM); MIC (Streptococcus pneumoniae [34]): 0.03 µg/mL (≈ 0.0541 µM); MIC (Streptococcus pneumoniae [35]): 0.06 µg/mL (≈ 0.108 µM); MIC (Streptococcus pneumoniae [36]): 0.06 µg/mL (≈ 0.108 µM); MIC (Streptococcus pneumoniae [37]): 0.03 µg/mL (≈ 0.0541 µM); MIC (Streptococcus pneumoniae [38]): 0.06 µg/mL (≈ 0.108 µM)
CN(C)c1cc(NC(=O)CNC(C)(C)C)c(O)c2c1C[C@H]1C[C@H]3[C@H](N(C)C)C(O)=C(C(N)=O)C(=O)[C@@]3(O)C(O)=C1C2=O [TIGECYCLINE] | 0.03 (≈ 0.0512 µM) | 0.03 (≈ 0.0512 µM) | 0.03 (≈ 0.0512 µM) | 0.03 (≈ 0.0512 µM) | 0.03 (≈ 0.0512 µM) | 0.03 (≈ 0.0512 µM) | 0.03 (≈ 0.0512 µM) | 0.03 (≈ 0.0512 µM) | 0.03 (≈ 0.0512 µM) | 0.03 (≈ 0.0512 µM) | 0.03 (≈ 0.0512 µM) | 0.03 (≈ 0.0512 µM) | 0.03 (≈ 0.0512 µM) | 0.03 (≈ 0.0512 µM) | 0.016 (≈ 0.0273 µM) | 0.016 (≈ 0.0273 µM) | 0.03 (≈ 0.0512 µM) | 0.03 (≈ 0.0512 µM) | 0.03 (≈ 0.0512 µM) | 0.016 (≈ 0.0273 µM) | MIC (Streptococcus pneumoniae [21]): 0.03 µg/mL (≈ 0.0512 µM); MIC (Streptococcus pneumoniae [22]): 0.03 µg/mL (≈ 0.0512 µM); MIC (Streptococcus pneumoniae [23]): 0.03 µg/mL (≈ 0.0512 µM); MIC (Streptococcus pneumoniae [24]): 0.06 µg/mL (≈ 0.102 µM); MIC (Streptococcus pneumoniae [25]): 0.016 µg/mL (≈ 0.0273 µM); MIC (Streptococcus pneumoniae [26]): 0.03 µg/mL (≈ 0.0512 µM); MIC (Streptococcus pneumoniae [27]): 0.016 µg/mL (≈ 0.0273 µM); MIC (Streptococcus pneumoniae [28]): 0.03 µg/mL (≈ 0.0512 µM); MIC (Streptococcus pneumoniae [29]): 0.016 µg/mL (≈ 0.0273 µM); MIC (Streptococcus pneumoniae [30]): 0.03 µg/mL (≈ 0.0512 µM); MIC (Streptococcus pneumoniae [31]): 0.016 µg/mL (≈ 0.0273 µM); MIC (Streptococcus pneumoniae [32]): 0.03 µg/mL (≈ 0.0512 µM); MIC (Streptococcus pneumoniae [33]): 0.03 µg/mL (≈ 0.0512 µM); MIC (Streptococcus pneumoniae [34]): 0.03 µg/mL (≈ 0.0512 µM); MIC (Streptococcus pneumoniae [35]): 0.03 µg/mL (≈ 0.0512 µM); MIC (Streptococcus pneumoniae [36]): 0.016 µg/mL (≈ 0.0273 µM); MIC (Streptococcus pneumoniae [37]): 0.016 µg/mL (≈ 0.0273 µM); MIC (Streptococcus pneumoniae [38]): 0.03 µg/mL (≈ 0.0512 µM)
